BB579 growth dn = growth inhibitors of yeast BB579 in restrictive medium, primary screen, yeast lifespan-shortening project, S. cerevisiae; OD615, 48 h; inhibition, % at 10 µM; 0.51% of 140,000 active;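 active = inhibition above a set limit, 3 SD over the mean compound inhibition, cut at about 44% in these data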
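Material: Saccharomyces cerevisiae DeaD strain BB579, replicative lifespan model yeast; buffer or medium: CSMM-D restrictive synthetic medium containing dextrose (glucose); compound: 10 µM single dose, DMSO 0.25%; timing: 48 h compound exposure at 30 °C after 4 h preincubation; signal: turbidity as optical density at 615 nm; benchmarks: positive control amphotericin B 10 µg/mL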
Efa HMGR inh = inhibitors of E. faecalis class II HMGR, primary screen, biochemical, Enterococcus faecalis. 0.41% of 190,000 active. purified E. faecalis HMGR, NADPH absorbance 340 nm kinetic. AID 1066, 2008. inhibition, % at 10 µM;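 active = inhibition above a set limit, the median over all tested compounds plus 3 SD, cut at about 9.5% in these data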;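 note: enzyme runs in reverse so mevalonate oxidation gives rising NADPH absorbance; 0% = complete reaction with DMSO and 100% = background rate lacking mevalonate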
SDO1 yeast rescue = growth rescue of sdo1-depleted yeast, primary screen, S. cerevisiae, bone marrow failure model | z-score at 10 µM | S. cerevisiae sdo1-depleted JHY4D growth rescue, OD600 30 h; active compounds read high; pdr5 snq2 efflux-pump mutant strain | 0.21% of 140,000 active | AID 817, 2007;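 active = z-score above 3 at both the 24 hr and the 30 hr optical density reads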;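 note: z-score against mean and SD of all compound wells on the same plate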
Yeast life ext = compounds extending yeast replicative lifespan, primary screen, S. cerevisiae, OD615 | S. cerevisiae growth with nicotinamide; deaD strain in restrictive glucose medium | inhibition of the nicotinamide effect, % at 10 µM | 0.68% of 130,000 active | AID 775, 2007;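 active = inhibition above a set limit, placed 3 SD over the median of all compounds, cut at about 26% in these data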;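 note: 0% = nicotinamide-treated wells and 100% = cells grown without nicotinamide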
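Assay system: engineered S. cerevisiae DeaD replicative-lifespan strain, galactose-grown log-phase cells; Buffer or medium: CSMM-D glucose medium, restrictive; Probe or stimulus: nicotinamide 1.5 mM; Compound: single dose 10 µM compound, 0.25% DMSO; Schedule: 4 h preincubation then 48 h treatment at 30 °C; Technique: OD615 measurement.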
An asterisk follows results filed as active; . = no result shown. In the library only some 1.3% were active in any assay of this set; here they are far more common.

SMILES	BB579 growth dn	Efa HMGR inh	SDO1 yeast rescue	Yeast life ext
Cc1ccc(NCc2nc3ccccc3n2CCOc2ccccc2)cc1	33	-7	-1.9	21
CCc1ccc(N(CC)C(=O)c2ccc3c(Cl)c4c(nc3c2)CCC4)cc1	-16	3	-1.7	15
O=C(O)C(Cc1ccccc1)N1C(=O)CCC1=O (centres undefined)	.	7	.	.
CCCCC(CC)Cn1c2nc3ccccc3nc2c2c(=N)oc(C)nc21 (centres undefined)	-50	3	-1.6	94*
Cc1ccc(Oc2ccc(C(=O)NCc3ccncc3)cc2)cc1	.	-1	.	.
Cn1c(SCC(=O)Nc2ccc(NC(=O)c3cccs3)cc2)nnc1-c1ccncc1	-33	11*	0.31	.
CN1CCN(C(=O)CC2(CC(=O)O)CCCC2)CC1	.	13*	.	.
CCCCn1c(=O)c2c(O)cc(=O)oc2c2ccccc21	-34	-2	-1.6	43*
O=C(Nc1ccc([N+](=O)[O-])cc1)c1cc(-c2ccccn2)nc2c(Cl)cccc12	.	-1	.	.
COc1ccc(C(=O)C2CCCN(C(=O)CCc3scnc3C)C2)c(C)c1 (centres undefined)	.	4	.	.
CCCCCCCCCCCCCCCC(O)C(N)CO (centres undefined)	100*	0	-0.52	-10
Cc1ccc(C(C(=O)NC(C)(C)C)N(Cc2ccc3c(c2)OCO3)C(=O)c2ccc(CN3CCOCC3)o2)o1 (centres undefined)	.	15*	.	.
CC1CCCCN1S(=O)(=O)c1coc(C(N)=O)c1 (centres undefined)	45*	2	1.5	-10
O=C(N/N=C/c1cc(Br)ccc1O)C(c1ccncc1)N1CCOCC1 (centres undefined)	-6	-5	0.15	35*
Cc1cc(-c2ccccc2)nc(N(C)NC(=O)c2c(F)cccc2F)c1S(C)(=O)=O	-6	-1	-1	-6
CC1CCN(c2nc(/C=C/c3ccccc3)nc3ccccc23)CC1	91*	-3	-2.4	-12
COc1ccc(-c2nc3nc(N)nn3cc2C)cc1F	.	-3	.	.
CCOc1cc(CNCCO)cc(Br)c1OCc1ccc(Cl)cc1Cl	96*	1	-2.3	-36
O=C(O)c1ccccc1Nc1ccc([N+](=O)[O-])cc1	95*	0	-0.63	-5
Oc1ccccc1NCC(O)Cn1ccc2ccccc21 (centres undefined)	50*	-2	-1.1	5
Cc1ccc(-c2[nH]nc(N)c2N=Nc2ccccc2C)cc1	52*	-2	-1.9	-38
Cc1ccc2nc3c(nc2c1)-c1ccccc1C3=O	59*	-4	-1.2	-9
COc1cc(/C=C/C(=O)C2C(=O)C=C(C)OC2=O)cc(OC)c1O (centres undefined)	-9	0	-0.3	64*
CCn1c(=O)cc(C(F)(F)F)[nH]c1=S	.	2	.	.
CN1C(=O)C(Cl)(Cl)C(=O)c2ccccc21	-47	3	0.49	47*
SMILES	BB579 growth dn	Efa HMGR inh	SDO1 yeast rescue	Yeast life ext
COc1ccc(C2(C(=O)Nc3ccc(C)cc3)CCOCC2)cc1	.	7	.	.
O=C(O)C(Cc1ccccc1)N1C(=O)C2CCCCC2C1=O (centres undefined)	.	17*	.	.
CC(c1ccco1)N(C(=O)c1ccccc1NS(=O)(=O)c1cc([N+](=O)[O-])ccc1Cl)c1ccccn1 (centres undefined)	-29	-7	-1.1	59*
COc1ccccc1N1CCN(C(=O)c2ccc3c(Cl)c4c(nc3c2)CCCC4)CC1	13	1	-1.3	28*
Cc1ccccc1-n1cc(CNCc2c(C(=O)N(C)C)nc3ccc(Cl)cn23)cn1	.	13*	.	.
COc1cc(C)c(NC(=O)C(=S)NCCc2ccccc2)cc1C	.	-4	.	.
O=c1ccc(NS(=O)(=O)c2ccccc2)cn1Cc1ccc(Cl)c(Cl)c1	-12	-8	1.6	-16
COC(=O)C1=C(C(=O)OC)SC(=C2C(=S)C(C)(C)N(C(=O)C(C)C)c3ccccc32)S1	-24	-5	-1.7	35*
COc1cc(/C=N/NC(=O)c2ccc(-c3ccccc3)cc2)cc(OC)c1OC	-21	13*	-0.25	6
Cc1cccc(OCc2nnc(SCC(=O)Nc3ncc(C)s3)o2)c1	.	-4	.	.
Cc1ccc(-n2nnc3c(=O)n(CC(=O)N4CCCC4)cnc32)cc1	-41	-2	0.09	-13
CCCCCC(=O)Nc1ccc(S(=O)(=O)Nc2nccc(C)n2)cc1	.	-4	.	.
CS(=O)(=O)N(CC(N)=O)c1cccc(Br)c1	-19	17*	0.09	.
COC(=O)n1c(=O)oc2cc(S(=O)(=O)N3CCOCC3)ccc21	-17	2	0.62	-1
O=C(Nc1ccccc1N1CCOCC1)c1cccc(NS(=O)(=O)c2ccc(F)c(F)c2)c1	.	5	.	.
Cc1ccc(-c2nc3sc(C(N)=O)c(N)c3c3c2CCCC3)cc1	46*	-1	-2	-7
O=C(CN1C2=NCCN2c2ccccc21)c1ccc(Br)s1	-10	-1	0.42	2
Nc1c(Cl)ncnc1N/N=C/c1ccc2ccccc2n1	-7	-7	-1.2	19
CCN1/C(=C/c2ccc3cccc(C)c3[n+]2CC)Sc2ccccc21	96*	-3	-3.1	-13
O=C(COc1cccc2cccnc12)N/N=C1\SCC(=O)N1CCc1ccccc1	.	-11	.	.
Cc1nc([N+](=O)[O-])c(Br)n1CC(=O)c1cccc([N+](=O)[O-])c1	.	16*	.	.
[O-][n+]1cccc2c(Br)cc(Br)c(O)c21	.	9.9*	.	.
CC1=C(C)/C(=N\OS(=O)(=O)c2ccc(C)cc2)C=CC1=O	99*	-1	-1.6	-10
Cc1cccc(CCNC(=O)CCc2nnc(CCc3ccccc3)o2)n1	.	-4	.	.
COc1cc(CCC(=O)NNC(=O)c2ccc(C)cc2)cc(OC)c1OC	.	-5	.	.
SMILES	BB579 growth dn	Efa HMGR inh	SDO1 yeast rescue	Yeast life ext
O=S(=O)(Cc1ccccc1)NCC1CCCN(Cc2ccc3nonc3c2)C1 (centres undefined)	.	-3	.	.
CCOCCCNC(=O)c1c[nH]c2c(CC)cccc2c1=O	.	-4	.	.
CN1CCCN(C(=O)CC2(CC(=O)O)CCCC2)CC1	.	5	.	.
Clc1ccc(N/N=C/c2ccncc2)cc1Cl	49*	-2	-2.1	-12
CCC(C)n1ncn(-c2ccc(N3CCN(c4ccc(OCC5COC(Cn6cncn6)(c6ccc(Cl)cc6Cl)O5)cc4)CC3)cc2)c1=O (centres undefined)	.	5	.	.
O=c1cc(-c2ccccc2)n(S(=O)(=O)c2ccccc2)o1	80*	-5	-0.73	2
COc1ccc(CN(C)Cc2nc3scc(-c4ccccc4)c3c(=O)[nH]2)cc1OC	-41	1	-0.11	0
O=C1ON=C(c2ccccc2)/C1=C/c1cccnc1	.	-10	.	.
CC1CCC2(CC1)NC(=S)N(c1ccccc1)N2 (centres undefined)	69*	4	0.11	-14
CC(Oc1ccc(C#N)cc1)C(=O)c1ccc(F)c(F)c1 (centres undefined)	.	1	.	.
Cc1ccc(Sc2c(CO)c(-c3ccccc3)nn2C)cc1	.	-1	.	.
CCSC(=S)Nc1c(C)n(C)n(-c2ccccc2)c1=O	.	-5	.	.

Screens: PubChem BioAssay, several laboratories
